ChEMBL document CHEMBL3596093, “Synthesis and antimicrobial evaluation of 5-aryl-1,2,4-triazole-3-thione derivatives containing a rhodanine moiety” (2015)
In brackets after ≈: the same amount, converted by molar mass.

How the values were obtained:
Staphylococcus aureus [1] = experiment: Antibacterial activity against quinolone-resistant Staphylococcus aureus CCARM 3505 after 24 hrs by two-fold serial dilution method; format: functional; conditions: CCARM 3505, 24 h
In short: (§1)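 Broth microdilution MIC. Bacteria grown to mid-log phase in Mueller-Hinton broth, diluted 1000-fold, about 10^5 CFU/mL. Compounds from DMSO stocks, two-fold serial dilution from a final 64 µg/mL. Incubation at 37 °C for 24 h. Growth read as absorbance at 630 nm on a microplate reader. Run in triplicate.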

Escherichia coli [2] = experiment: Antibacterial activity against Escherichia coli KCTC 1924 after 24 hrs by two-fold serial dilution method; format: functional; conditions: KCTC 1924, 24 h
In short: (§2)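 Strains grown to mid-log phase in Mueller-Hinton broth, then diluted 1000-fold in the same broth to about 10^5 CFU/mL. Compounds were made up as DMSO stocks and two-fold serially diluted from a final top concentration of 64 µg/mL. Incubation was 37 °C for 24 h. Growth was read as absorbance at 630 nm on a microplate reader. MIC assays were run in triplicate.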

Escherichia coli [3] = experiment: Antibacterial activity against Escherichia coli CCARM 1356 after 24 hrs by two-fold serial dilution method; format: functional; conditions: CCARM 1356, 24 h; in short: as §2
Salmonella typhimurium = experiment: Antibacterial activity against Salmonella typhimurium 2421 after 24 hrs by two-fold serial dilution method; format: functional, Salmonella enterica subsp. enterica serovar Typhimurium; conditions: Salmonella enterica, 2421, 24 h; in short: as §2
Staphylococcus aureus [4] = experiment: Antibacterial activity against methicillin-resistant Staphylococcus aureus CCARM 3506 after 24 hrs by two-fold serial dilution method; format: functional; conditions: CCARM 3506, 24 h; in short: as §1
Staphylococcus aureus [5] = experiment: Antibacterial activity against quinolone-resistant Staphylococcus aureus CCARM 3519 after 24 hrs by two-fold serial dilution method; format: functional; conditions: CCARM 3519, 24 h; in short: as §1
Staphylococcus aureus [6] = experiment: Antibacterial activity against methicillin-resistant Staphylococcus aureus CCARM 3167 after 24 hrs by two-fold serial dilution method; format: functional; conditions: CCARM 3167, 24 h; in short: as §1
Streptococcus mutans [7] = experiment: Antibacterial activity against Streptococcus mutans 3065 after 24 hrs by two-fold serial dilution method; format: functional; conditions: Streptococcus mutans, 3065, 24 h; in short: as §2
Escherichia coli [8] = experiment: Ratio of MBC to MIC for Escherichia coli KCTC 1924; format: functional
In short: (§3)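 The ratio divides MBC by MIC for the same strain. MIC comes from two-fold broth microdilution in Mueller-Hinton broth (about 10^5 CFU/mL, 37 °C, 24 h, absorbance at 630 nm). MBC comes from subculturing 5 µL from clear wells onto Mueller-Hinton agar for another 24 h at 37 °C, taken as the lowest concentration with no colonies.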

Candida albicans = experiment: Antifungal activity against Candida albicans 7535 after 24 hrs by two-fold serial dilution method; format: functional; conditions: Candida albicans, 7535, 24 h
Escherichia coli [9] = experiment: Bactericidal activity against Escherichia coli KCTC 1924 after 24 hrs by agar plate method; format: functional; conditions: KCTC 1924, 24 h
In short: (§4)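 Samples of 5 µL from MIC wells with no visible growth were plated onto fresh Mueller-Hinton agar and incubated a further 24 h at 37 °C. MBC is the lowest concentration giving no visible colony growth on the agar. Assays were run in triplicate.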

Staphylococcus aureus [10] = experiment: Antibacterial activity against Staphylococcus aureus KCTC 503 after 24 hrs by two-fold serial dilution method; format: functional; conditions: KCTC 503, 24 h; in short: as §2
Pseudomonas aeruginosa [11] = experiment: Antibacterial activity against Pseudomonas aeruginosa 2004 after 24 hrs by two-fold serial dilution method; format: functional; conditions: Pseudomonas aeruginosa, 2004, 24 h; in short: as §2
Staphylococcus aureus [12] = experiment: Antibacterial activity against Staphylococcus aureus KCTC 209 after 24 hrs by two-fold serial dilution method; format: functional; conditions: KCTC 209, 24 h; in short: as §2
Staphylococcus aureus [13] = experiment: Antibacterial activity against Staphylococcus aureus RN4220 after 24 hrs by two-fold serial dilution method; format: functional; conditions: RN4220, 24 h; in short: as §1
Pseudomonas aeruginosa [14] = experiment: Antibacterial activity against Pseudomonas aeruginosa 2742 after 24 hrs by two-fold serial dilution method; format: functional; conditions: Pseudomonas aeruginosa, 2742, 24 h; in short: as §2
Staphylococcus aureus [15] = experiment: Bactericidal activity against Staphylococcus aureus RN4220 after 24 hrs by agar plate method; format: functional; conditions: RN4220, 24 h; in short: as §4
Staphylococcus aureus [16] = experiment: Bactericidal activity against methicillin-resistant Staphylococcus aureus CCARM 3506 after 24 hrs by agar plate method; format: functional; conditions: CCARM 3506, 24 h
In short: (§5)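 5 µL from each well without visible growth plated on fresh Mueller-Hinton agar, then 37 °C for a further 24 h. MBC is the lowest concentration giving no visible colonies. Run in triplicate.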

Staphylococcus aureus [17] = experiment: Bactericidal activity against methicillin-resistant Staphylococcus aureus CCARM 3167 after 24 hrs by agar plate method; format: functional; conditions: CCARM 3167, 24 h; in short: as §5
Staphylococcus aureus [18] = experiment: Bactericidal activity against Staphylococcus aureus KCTC 503 after 24 hrs by agar plate method; format: functional; conditions: KCTC 503, 24 h; in short: as §5
Streptococcus mutans [19] = experiment: Bactericidal activity against Streptococcus mutans 3065 after 24 hrs by agar plate method; format: functional; conditions: Streptococcus mutans, 3065, 24 h; in short: as §4
Staphylococcus aureus [20] = experiment: Bactericidal activity against quinolone-resistant Staphylococcus aureus CCARM 3519 after 24 hrs by agar plate method; format: functional; conditions: CCARM 3519, 24 h; in short: as §5
Staphylococcus aureus [21] = experiment: Bactericidal activity against quinolone-resistant Staphylococcus aureus CCARM 3505 after 24 hrs by agar plate method; format: functional; conditions: CCARM 3505, 24 h; in short: as §5
Staphylococcus aureus [22] = experiment: Ratio of MBC to MIC for Staphylococcus aureus KCTC 503; format: functional; in short: as §3
[23] = tested on: Staphylococcus aureus subsp. aureus RN4220; experiment: Ratio of MBC to MIC for Staphylococcus aureus RN4220; format: functional; in short: as §3

| SMILES | MIC (Staphylococcus aureus [1]) [mg/L] | MIC (Escherichia coli [2]) [mg/L] | MIC (Escherichia coli [3]) [mg/L] | MIC (Salmonella typhimurium) [mg/L] | MIC (Staphylococcus aureus [4]) [mg/L] | MIC (Staphylococcus aureus [5]) [mg/L] | MIC (Staphylococcus aureus [6]) [mg/L] | MIC (Streptococcus mutans [7]) [mg/L] | MIC (Candida albicans) [mg/L] | MIC (Staphylococcus aureus [10]) [mg/L] | MIC (Pseudomonas aeruginosa [11]) [mg/L] | MIC (Staphylococcus aureus [12]) [mg/L] | MIC (Staphylococcus aureus [13]) [mg/L] | MIC (Pseudomonas aeruginosa [14]) [mg/L] | MBC (Staphylococcus aureus [15]) [mg/L] | MBC (Staphylococcus aureus [16]) [mg/L] | MBC (Staphylococcus aureus [17]) [mg/L] | MBC (Staphylococcus aureus [18]) [mg/L] | MBC (Streptococcus mutans [19]) [mg/L] | MBC (Staphylococcus aureus [20]) [mg/L] | further results |
| --- | --- | --- | --- | --- | --- | --- | --- | --- | --- | --- | --- | --- | --- | --- | --- | --- | --- | --- | --- | --- | --- |
| O=C(O)CN1C(=O)/C(=C/c2ccc(/C=N/n3c(-c4ccccc4Cl)n[nH]c3=S)cc2)SC1=S | > 64 | 64 (≈ 124 µM) | > 128 | > 128 | > 64 | > 64 | > 64 | > 64 | > 64 | > 64 | > 128 | > 64 | 64 (≈ 124 µM) | > 128 | 256 (≈ 496 µM) | – | – | – | – | – | Ratio (Escherichia coli [8]): <=4; MBC (Escherichia coli [9]): 128 mg/L (≈ 248 µM) |
| Cc1ccccc1-c1n[nH]c(=S)n1/N=C/c1ccc(/C=C2\SC(=S)N([C@@H](Cc3ccccc3)C(=O)O)C2=O)cc1 | 16 (≈ 27.3 µM) | 64 (≈ 109 µM) | > 128 | > 128 | 16 (≈ 27.3 µM) | 16 (≈ 27.3 µM) | 16 (≈ 27.3 µM) | 8 (≈ 13.7 µM) | > 64 | 16 (≈ 27.3 µM) | > 128 | > 64 | 16 (≈ 27.3 µM) | > 128 | 64 (≈ 109 µM) | 64 (≈ 109 µM) | 32 (≈ 54.6 µM) | 32 (≈ 54.6 µM) | 16 (≈ 27.3 µM) | > 128 | Ratio (Escherichia coli [8]): <=4; MBC (Staphylococcus aureus [21]): 64 mg/L (≈ 109 µM); MBC (Escherichia coli [9]): 64 mg/L (≈ 109 µM); Ratio (Staphylococcus aureus [22]): <=4 |
| Cc1cccc(-c2n[nH]c(=S)n2/N=C/c2ccc(/C=C3\SC(=S)N([C@@H](Cc4ccccc4)C(=O)O)C3=O)cc2)c1 | 16 (≈ 27.3 µM) | > 128 | > 128 | > 128 | 16 (≈ 27.3 µM) | 16 (≈ 27.3 µM) | 16 (≈ 27.3 µM) | 64 (≈ 109 µM) | > 64 | 64 (≈ 109 µM) | > 128 | > 64 | 32 (≈ 54.6 µM) | > 128 | 32 (≈ 54.6 µM) | 64 (≈ 109 µM) | 128 (≈ 219 µM) | 128 (≈ 219 µM) | 256 (≈ 437 µM) | 128 (≈ 219 µM) | MBC (Staphylococcus aureus [21]): 64 mg/L (≈ 109 µM); Ratio (Staphylococcus aureus [22]): <=4 |
| Cc1ccc(-c2n[nH]c(=S)n2/N=C/c2ccc(/C=C3\SC(=S)N([C@@H](Cc4ccccc4)C(=O)O)C3=O)cc2)cc1 | 16 (≈ 27.3 µM) | > 128 | > 128 | > 128 | 16 (≈ 27.3 µM) | 16 (≈ 27.3 µM) | 8 (≈ 13.7 µM) | 64 (≈ 109 µM) | > 64 | 64 (≈ 109 µM) | > 128 | > 64 | 8 (≈ 13.7 µM) | > 128 | 8 (≈ 13.7 µM) | 128 (≈ 219 µM) | 64 (≈ 109 µM) | 64 (≈ 109 µM) | > 256 | > 128 | MBC (Staphylococcus aureus [21]): 128 mg/L (≈ 219 µM); Ratio (Staphylococcus aureus [22]): <=4 |
| O=C(O)[C@H](Cc1ccccc1)N1C(=O)/C(=C/c2ccc(/C=N/n3c(-c4ccc(Cl)cc4)n[nH]c3=S)cc2)SC1=S | 16 (≈ 26.4 µM) | > 128 | > 128 | > 128 | 16 (≈ 26.4 µM) | 16 (≈ 26.4 µM) | 8 (≈ 13.2 µM) | 16 (≈ 26.4 µM) | > 64 | 16 (≈ 26.4 µM) | > 128 | > 64 | 8 (≈ 13.2 µM) | > 128 | 16 (≈ 26.4 µM) | 128 (≈ 211 µM) | 64 (≈ 106 µM) | 128 (≈ 211 µM) | 32 (≈ 52.8 µM) | 128 (≈ 211 µM) | MBC (Staphylococcus aureus [21]): 64 mg/L (≈ 106 µM); Ratio [23]: 2 |
